Experimental findings from ChEMBL document CHEMBL1126060, “Spiropiperidines as high-affinity, selective sigma ligands” (J Med Chem, 1992) are described below.

Broadly, the IC50 is the point on the concentration scale where inhibition reaches its midpoint. Lower therefore signals higher potency.

D(2) dopamine receptor, sequence (P61169 whole entry): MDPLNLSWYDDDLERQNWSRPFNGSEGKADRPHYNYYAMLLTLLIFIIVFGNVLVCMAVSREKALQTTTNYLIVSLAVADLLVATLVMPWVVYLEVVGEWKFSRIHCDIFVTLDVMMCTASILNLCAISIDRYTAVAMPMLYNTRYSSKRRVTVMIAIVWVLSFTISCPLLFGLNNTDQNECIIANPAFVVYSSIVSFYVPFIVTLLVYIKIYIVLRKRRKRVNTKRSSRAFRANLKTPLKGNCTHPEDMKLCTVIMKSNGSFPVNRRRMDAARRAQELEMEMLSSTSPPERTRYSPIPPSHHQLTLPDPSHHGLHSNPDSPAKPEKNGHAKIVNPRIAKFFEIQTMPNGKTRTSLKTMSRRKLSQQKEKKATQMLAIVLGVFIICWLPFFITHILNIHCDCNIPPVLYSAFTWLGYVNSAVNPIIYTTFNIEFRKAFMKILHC

This assay has as its target D(2) dopamine receptor (Rattus norvegicus, UniProt P61169). Description: In vitro for the binding affinity against dopamine receptor D2 by using [3H](-)-sulpiride as radioligand in rat striatum. Format: tissue-based. A digest of the protocol:
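Displacement of [³H]-(-)-sulpiride from rat striatal homogenates. Values are reported as -log₁₀(IC₅₀), the mean of two to three independent determinations. Values without error limits are the mean of two independent experiments.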
For `CCCCCCN1CCC2(CCc3ccccc32)CC1`, the half-inhibitory concentration (IC50) was 5.5 µM. In other words, the single-digit micromolar range.

`CC(C)=CCN1CCC2(CCc3ccccc32)CC1` showed an IC50 of 17 µM. This IC50 is about 3.1-fold higher than that of the compound before.

Compound `CCCCN1CCC2(CCCCc3ccccc32)CC1` showed an IC50 of 2.51 µM.

The compound `c1ccc2c(c1)CCC21CCN(CC2CCCCC2)CC1` gave an IC50 of 6.61 µM.

Compound `CCCCCCN1CCC2(CCCc3ccccc32)CC1` gave an IC50 of 2.04 µM.

The compound `CC(C)=CCN1CCC2(CCCc3ccccc32)CC1` gave an IC50 of 5.5 µM. Compared with the last compound, the IC50 is about 2.7-fold higher.

Take `CCCCN1CCC2(CCCc3ccccc32)CC1`: the IC50 was 11 µM.

Take `c1ccc2c(c1)CCCC21CCN(CC2CCCCC2)CC1`: the IC50 was 1.95 µM. Against the preceding compound, the IC50 is about 5.6-fold lower.

On to `Cc1ccc(CN2CCC3(CCCc4ccccc43)CC2)cc1`, for which the IC50 is 0.174 µM.

`COc1ccc(CN2CCC3(CCc4ccccc43)CC2)cc1`: the IC50 was 0.617 µM.

Compound `c1ccc(CN2CCC3(CCCCc4ccccc43)CC2)cc1` had a half-maximal inhibitory concentration (IC50) of 3.72 µM.

`CCCCN1CCC2(CCc3ccccc32)CC1` had a half-inhibitory concentration (IC50) of 3.98 µM. The IC50 values of the last two compounds are within 1.5-fold of each other.

As to `c1ccc(CN2CCC3(CCc4ccccc43)CC2)cc1`, the IC50 is 0.891 µM.

Consider `COc1ccc(CN2CCC3(CCCc4ccccc43)CC2)cc1`, for which the concentration for half-maximal inhibition (IC50) is 0.12 µM.
